Compound activity from PubChem BioAssay.
PREPL inhibitor: inhibitors of human prolyl oligopeptidase-like enzyme PREPL; 320,000 compounds, 0.68% hits; AID 2751; inhibition, % at 5.96 µM; recombinant PREPL, fluorescence polarization activity-based probe; in the data active = inhibition above about 43%;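 note: 0% = enzyme with DMSO and 100% = wells lacking enzyme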
Target sequence (Q4J6C6 whole entry, looked up): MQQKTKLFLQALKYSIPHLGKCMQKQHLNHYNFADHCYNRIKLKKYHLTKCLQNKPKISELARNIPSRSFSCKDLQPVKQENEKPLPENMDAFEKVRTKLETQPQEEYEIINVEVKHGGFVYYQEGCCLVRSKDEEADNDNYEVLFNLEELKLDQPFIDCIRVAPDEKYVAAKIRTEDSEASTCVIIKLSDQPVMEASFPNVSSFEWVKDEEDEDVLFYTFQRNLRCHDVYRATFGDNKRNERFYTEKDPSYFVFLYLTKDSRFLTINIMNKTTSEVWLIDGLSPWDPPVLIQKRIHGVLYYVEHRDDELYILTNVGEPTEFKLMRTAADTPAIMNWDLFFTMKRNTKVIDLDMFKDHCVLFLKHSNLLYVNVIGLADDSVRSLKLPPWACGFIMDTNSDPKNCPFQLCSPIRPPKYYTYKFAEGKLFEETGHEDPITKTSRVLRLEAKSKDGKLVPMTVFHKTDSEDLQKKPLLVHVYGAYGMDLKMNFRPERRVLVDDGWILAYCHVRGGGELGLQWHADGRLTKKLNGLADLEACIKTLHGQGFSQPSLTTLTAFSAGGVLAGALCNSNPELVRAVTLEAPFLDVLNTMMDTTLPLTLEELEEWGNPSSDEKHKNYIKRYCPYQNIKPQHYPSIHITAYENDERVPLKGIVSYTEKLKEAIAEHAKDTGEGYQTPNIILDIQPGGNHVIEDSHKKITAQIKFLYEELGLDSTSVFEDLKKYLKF
Apaf1 inhib: blocks human Apaf-1 apoptosome activity; reconstituted apoptosome caspase-3 activity, DEVD-Rh110 fluorescence; inhibition, % at 20 µM; 330,000 compounds, 0.71% hits; active = inhibition of at least 40% at 20 µM;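 note: plate controls were DMSO wells for no effect and DEVD-CHO caspase inhibitor wells for full effect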
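System: Apoptosome proteins | Medium: Hepes pH 7.5 with detergent and BSA | Also added: Cytochrome c trigger plus (Z-DEVD)2-Rh110 caspase-3 substrate | Incubation: 30 min compound preincubation, 50 min activation, room temperature | Detection: Rhodamine 110 fluorescence at Ex 480/Em 540 nm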
MEKK3 PB1 HTS: modulators (inhibitors or enhancers) of MEK5 binding to human MEKK3 PB1 domain; bead-based flow cytometry, Alexa488-MEK5 binding to MEKK3; actives lie on both sides; 0 = blocked by unlabeled MEK5, 100 = vehicle; Q99759; AID 1529; binding response (% of control), % at 10 µM; 290,000 compounds, 1.4% hits;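 active = binding response more than 3 SD above or below the average of its plate-row segment, actives on both sides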;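 note: Alexa488 bead fluorescence after subtracting the streptavidin-only scavenger bead signal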
MEKK2 WT-MEK5: raises or lowers MEK5 binding to wildtype human MEKK2 PB1 domain; Q9Y2U5; bead flow cytometry, Alexa488-MEK5 binding to MEKK2 WT; actives lie on both sides; binding response (% of control), % at 10 µM; 290,000 compounds, 1.1% hits; AID 1531; in the data active = binding response below about 67% or above about 130%
MEKK2mut PB1 HTS: signal of MEK5 binding to mutant human MEKK2 PB1 domain; AID 1530; 290,000 compounds, 0.35% hits; bead flow cytometry, Alexa488-MEK5 binding to MEKK2 mutant; percent response, % at 10 µM; in the data active = percent response above about 24%, passing the limit was not always enough
UBC13 inh: human UBC13 polyubiquitination inhibition | inhibition, % at 20 µM | UBC13 polyubiquitin chain formation, TR-FRET | 330,000 compounds, 0.47% hits; in the data active = inhibition above about 45%, passing the limit was not always enough
* = called active by the depositor; i = inactive; · = no result shown; [ ] = remark or other dose. In the library only some 3.1% were active in any assay of this set; here they are far more common.

SMILES | PREPL inhibitor | Apaf1 inhib | MEKK3 PB1 HTS | MEKK2 WT-MEK5 | MEKK2mut PB1 HTS | UBC13 inh
COc1ccc(NC(=O)CSc2nnc3ccc(-c4ccccn4)nn23)cc1OC | -10 | 1 | · | · | · | -5
CCOC(=O)NC(=O)/C(N=Nc1cc(C)cc(C)c1)=C(\C)O | 5 | 11 | 97 | 103 | 1 | -1
O=[N+]([O-])c1cc([N+](=O)[O-])c(Oc2cccnc2Br)cc1NN1CCCCC1 | 3 | 3 | 99 | 91 | -2 | 4
CCn1nc(C)c(CN2CCC(C(=O)Nc3cccc(-c4cccc(F)c4)c3)CC2)c1C | -36 | 12 | 106 | 136* | 25* | 18
Cc1ccc(C(=O)CSc2nnc(COc3ccc(C#N)cc3)n2-c2ccccc2)cc1 | -2 | -1 | 82 | 94 | -4 | -1
CCCCCCSc1ccc(-c2nc3cc(C)ccn3c2NC2CCCCC2)cc1 | 15 | 47* | · | · | · | 19
CC1C(=O)N2CCCc3cc(NC(=O)C(=O)NCc4cccnc4)cc1c32 (centres undefined) | -1 | 1 | · | · | · | -3
CCOc1cc(/C=C2\C(=O)N(CCc3ccc(OC)c(OC)c3)C(C)=C2C(=O)OC)ccc1O | 15 | 11 | 60*[inhibitor] | 95 | -1 | -38
COc1ccc(OCc2cc(C(=O)N(C)C(C)c3ccon3)no2)c(Cl)c1 (centres undefined) | 5 | 17 | 103 | 107 | 6 | 6
CCOC(=O)C1CCN(C(=O)CN2C(=O)COc3ccc(C(C)(C)C)cc32)CC1 | 4 | 5 | 100 | 100 | 1 | 6
COC1CCCN(Cc2cn(C)nc2-c2ccc(Oc3ccccc3)cc2)C1 (centres undefined) | 13 | -2 | 97 | 100 | 1 | -5
CC1=NN(c2ccccc2)C(=O)/C1=C/c1cc2cc(C)ccc2nc1N1CCCCC1 | 4 | 94* | 89 | 88 | 1 | -63
NS(=O)(=O)c1ccc(CCN2C(=O)CCC2=O)cc1 | -1 | 0 | 106 | 105 | 6 | 5
C/C(=C\C(=O)c1cccnc1)Nc1ccc(O)cc1 | 81* | 5 | 97 | 97 | -4 | -9
Cc1cccc(C(C)C)c1NC(=O)CN(C)Cc1cccc(F)c1 | -5 | 9 | 101 | 102 | 0 | 3
CCOc1ccc(NC(=O)CN(C)C(=O)c2ccccc2OCc2c(C)noc2C)cc1OCC | -5 | 57* | · | · | · | 24
COC(=O)c1c(C)[nH]c(O)c1C=Nc1ccc(C(C)C)cc1 | 47* | 21 | 101 | 86 | 1 | -13
Cc1ccc(C)c2[nH]c(=O)c(C(c3nnnn3Cc3ccccc3)N3CCc4ccccc4C3)cc12 (centres undefined) | 1 | 67* | 100 | 97 | 0 | 4
CCN(CC)c1ccc(N=Cc2c(C)[nH]c3ccccc23)cc1 | 28 | 35 | 75*[inhibitor] | 99 | -1 | -40
O=C1C=C(c2cc(F)ccc2F)C[C@@H](c2ccc(F)cc2)C1 | -3 | 10 | · | · | · | -8
CC12CCC(=O)N1C(C(=O)NNC(=O)COc1ccccc1F)CS2 (centres undefined) | -3 | -12 | · | · | · | 0
Fc1ccc(N2CCN(c3ncnc4c3nnn4Cc3ccccc3Cl)CC2)cc1 | 0 | 15 | 71*[inhibitor] | 89 | -3 | 6
CC(C)CCN1CCC(N)=NC1=O | · | · | 122 | 422* | 534* | ·
CCOc1ccccc1Nc1nnc(SCC(=O)NC2CCS(=O)(=O)C2)s1 (centres undefined) | 18 | 13 | · | · | · | -1
O=C(Nc1ccc(Oc2ccccc2)cc1)C1CCN(c2c3c(nc4ncnn24)CCC3)CC1 | 9 | 41* | 97 | 88 | -7 | 10
SMILES | PREPL inhibitor | Apaf1 inhib | MEKK3 PB1 HTS | MEKK2 WT-MEK5 | MEKK2mut PB1 HTS | UBC13 inh
COc1cccc(/C=N/NC(=O)c2ccccc2N(Cc2ccccc2)S(=O)(=O)c2ccccc2)c1OC | 5 | 14 | · | · | · | -2
CCCCn1nc(C(=O)Nc2ccc(-n3cnnn3)cc2)c2ccccc2c1=O | 2 | 0 | · | · | · | 17
CCN(CC)c1ccc(/C=C/c2cccc[n+]2C)c(OC)c1 | -52 | 3 | 98 | 12* | 21 | i
N#CCCN(C(=O)COC(=O)CCNS(=O)(=O)c1ccccc1)c1ccccc1 | 16 | -6 | · | · | · | 1
CCN(CC)S(=O)(=O)c1ccc(N2CCN(C)CC2)c(NC(=O)Nc2ccc(C)cc2)c1 | 4 | 12 | 106 | 146* | 15 | 15
Cn1c(SCc2cccc(C#N)c2)nc2ccccc2c1=O | -3 | 13 | 101 | 103 | 2 | 11
COc1ccc(NC(=S)N(CCCN2CCCC2)Cc2cccn2Cc2ccc(Cl)cc2)cc1Cl | -9 | 36 | 115 | 293* | 161* | 25
CCOC(=O)c1c(C)n(CC)c2ccc(OC(=O)c3ccc([N+](=O)[O-])cc3)cc12 | 49* | -4 | 96 | 98 | -1 | -5
Cc1ccc(NC(=O)c2ccco2)c(NC(=O)c2ccccc2)c1 | 2 | 9 | 0.0*[inhibitor] | -12*[inhibitor] | -26 | -8
CCn1c(NC(=O)/C=C/c2ccc(F)cc2)nc2ccccc21 | 7 | 25 | 100 | 105 | 5 | 12
CN(C)CCP(=O)(c1ccccc1)c1ccccc1 | 7 | -2 | 96 | 96 | -1 | 1
N#Cc1c(N)sc(=S)c2c1CCN(Cc1ccccc1)C2 | 74* | 96* | 89 | 88 | -3 | -14
COc1ccc(NC(=O)c2cc3n(n2)C(C(F)(F)F)CC(c2ccc4c(c2)OCO4)N3)cc1OC (centres undefined) | 46* | 4 | 101 | 100 | -2 | 21
CC12CCC(C(=O)Nc3nc4ccccc4s3)(OC1=O)C2(C)C (centres undefined) | 4 | 7 | 108 | 103 | -1 | 3
COc1ccc(C(OCC(O)CN(C)C2CCCCC2)c2ccc(OC)cc2)cc1 (centres undefined) | 30 | 16 | 106 | 161* | 11 | 6
CC(NC(=O)c1cccc(S(=O)(=O)N2CCc3ccccc32)c1)c1ccco1 (centres undefined) | -7 | 1 | · | · | · | 6
COC(C[C@H]1O[C@H]1C(=O)COCc1ccccc1)OC | · | 3 | 106 | 99 | 5 | 0
CCOC(=O)Oc1ccc2c(=O)c(Oc3cccc(C)c3)coc2c1 | 65* | 14 | 99 | 105 | 1 | 10
Cc1oc2c(C)c3oc(=O)c(CCC(=O)NCCCn4ccnc4)c(C)c3cc2c1C | 14 | -4 | 102 | 100 | -1 | 27
CCN1CCc2c(sc(N)c2C#N)C1 | 39 | 23 | 93 | 76 | 4 | -27
O=C1OCC2OC(O)C(O)C(O)C2OC(=O)c2cc(O)c(O)c(O)c2-c2c(O)c(O)c3oc(=O)c4c(c(O)c(O)c5oc(=O)c2c3c54)-c2c1cc(O)c(O)c2O (centres undefined) | · | · | 73*[inhibitor] | 66*[inhibitor] | -15 | ·
COC(=O)c1[nH]c(=O)c2ccccc2c1O | -3 | 91* | 106 | 95 | 2 | -5
COc1cc(/C=C2\C(=N)N3N=C(S(=O)(=O)CC(C)C)SC3=NC2=O)ccc1OC(=O)c1ccco1 | 49* | 12 | 98 | 99 | -1 | -4
